pIC50, pKi: −log10 of the molar value.
Experiments:
Vasopressin V1b receptor = target: T1, Vasopressin V1b receptor (Homo sapiens, UniProt P47901); assay: Displacement of [3H]AVP from human vasopressin V1b receptor expressed in CHO cell membranes after 60 mins by TopCount microplate scintillation counting method
T1 sequence (P47901 whole entry): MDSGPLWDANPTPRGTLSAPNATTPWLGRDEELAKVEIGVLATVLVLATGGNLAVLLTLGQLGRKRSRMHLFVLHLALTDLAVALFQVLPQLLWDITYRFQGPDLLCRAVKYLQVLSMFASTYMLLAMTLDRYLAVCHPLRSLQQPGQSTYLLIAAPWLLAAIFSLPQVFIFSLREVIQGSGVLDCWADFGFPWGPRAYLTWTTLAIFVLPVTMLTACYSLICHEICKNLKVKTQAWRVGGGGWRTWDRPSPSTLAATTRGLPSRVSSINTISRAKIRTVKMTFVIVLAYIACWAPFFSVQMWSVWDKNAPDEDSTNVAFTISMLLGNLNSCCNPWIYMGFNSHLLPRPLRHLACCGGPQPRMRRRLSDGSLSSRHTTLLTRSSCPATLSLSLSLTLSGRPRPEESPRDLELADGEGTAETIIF

Homo sapiens [1] = species: Homo sapiens; assay: Selectivity index, ratio of Ki for human vasopressin V1a receptor to Ki for human vasopressin V1b receptor
Summary of the method: (§1)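 Selectivity was calculated from human receptor Ki values as Ki hOT/Ki hV1b or Ki hV1a/Ki hV1b. Each Ki is the mean of at least two experiments (MSR 2.8).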

Homo sapiens [2] = species: Homo sapiens; assay: Selectivity index, ratio of Ki for human oxytocin receptor to Ki for human vasopressin V1b receptor; summary of the method: as §1
[3] = Intrinsic clearance in human liver microsomes; type: ADME, microsome; conditions: read-out: CLH
Summary of the method: (§2)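 Intrinsic clearance was measured in human and rat liver microsomes, in µL/min/mg. Values are means of at least two experiments.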

[4] = Intrinsic clearance in rat liver microsomes; type: ADME, microsome; conditions: read-out: CLH; summary of the method: as §2
[5] = Elimination half life in rat at 2 mg/kg, iv; type: ADME, organism-based; conditions: in vivo, read-out: beta t1/2 (converted)
Summary of the method: (§3)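 Rat PK after a 2 mg/kg intravenous dose. Plasma clearance (L/h/kg), terminal half-life (h) and steady-state volume of distribution (L/kg) were derived.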

[6] = Volume of distribution at steady state in rat at 2 mg/kg, iv; type: ADME, organism-based; conditions: in vivo, read-out: Vdss; summary of the method: as §3
[7] = Clearance in rat plasma at 2 mg/kg, iv; type: ADME, organism-based; summary of the method: as §3
[8] = Oral bioavailability in rat at 10 mg/kg; type: ADME, organism-based; conditions: in vivo
Summary of the method: (§4)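 Rat oral dosing, at 10 or 5 mg/kg depending on compound. Oral bioavailability (%) was calculated.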

[9] = Ratio of AUC in rat brain to plasma at 10 mg/kg, ip measured after 8 hrs; type: ADME, organism-based; conditions: read-out: Ratio AUC
Summary of the method: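 Rats were dosed 10 mg/kg intraperitoneally. Brain and plasma AUC were taken over an 8 h period, and the brain:plasma ratio was calculated from them.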

Rattus norvegicus [10] = assay: Antidepressant like activity in Sprague-Dawley rat assessed as floating time at 3 mg/kg, ip administered at 24, 4 and 0.5 hrs prior to test by forced swimming test; type: functional
Summary of the method: (§5)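 Rat forced swim test. Drug given intraperitoneally at 3 mg/kg, dosed 24, 4 and 0.5 h before testing. Floating, swimming and climbing times were scored. Nomifensine served as positive control. Data reported as mean ± SEM.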

Rattus norvegicus [11] = assay: Antidepressant like activity in Sprague-Dawley rat assessed as swimming time at 3 mg/kg, ip administered at 24, 4 and 0.5 hrs prior to test by forced swimming test; type: functional; summary of the method: as §5
Rattus norvegicus [12] = assay: Antidepressant like activity in Sprague-Dawley rat assessed as climbing time at 3 mg/kg, ip administered at 24, 4 and 0.5 hrs prior to test by forced swimming test; type: functional; summary of the method: as §5
Cytochrome P450 3A4 = Cytochrome P450 3A4 (Homo sapiens, UniProt P08684); assay: Inhibition of CYP3A4 in human liver microsomes in presence of NADPH and Luciferin BE 50; type: ADME
Summary of the method: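 CYP3A4 inhibition by co-incubation in human liver microsomes with NADPH and luciferin-BE substrate, with 0.03 mg/mL noted. Result expressed as IC50.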

[13] = Oral bioavailability in rat at 5 mg/kg; type: ADME, organism-based; conditions: in vivo; summary of the method: as §4

Sequence of Cytochrome P450 3A4 (P08684 whole entry): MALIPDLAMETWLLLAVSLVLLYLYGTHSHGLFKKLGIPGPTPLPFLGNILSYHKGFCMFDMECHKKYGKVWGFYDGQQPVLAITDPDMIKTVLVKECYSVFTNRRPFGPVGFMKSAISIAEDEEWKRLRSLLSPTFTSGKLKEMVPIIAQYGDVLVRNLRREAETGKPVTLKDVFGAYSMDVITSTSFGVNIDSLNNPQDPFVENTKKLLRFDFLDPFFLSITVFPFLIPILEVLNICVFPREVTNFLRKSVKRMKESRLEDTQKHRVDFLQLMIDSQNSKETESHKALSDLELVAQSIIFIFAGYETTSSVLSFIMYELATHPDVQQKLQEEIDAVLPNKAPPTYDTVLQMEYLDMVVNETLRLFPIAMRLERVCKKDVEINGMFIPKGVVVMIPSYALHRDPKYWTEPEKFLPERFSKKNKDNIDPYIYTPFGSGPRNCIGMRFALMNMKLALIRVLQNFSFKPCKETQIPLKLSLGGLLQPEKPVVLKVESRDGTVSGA

SMILES	pKi (Vasopressin V1b receptor)	Ratio Ki (Homo sapiens [1])	Ratio Ki (Homo sapiens [2])	microsomal CLint [3] [µL/min/mg]	microsomal CLint [4] [µL/min/mg]	also measured
CCOc1ccc(OC)cc1C1(N2CCN(c3ccncc3)CC2)C(=O)N(S(=O)(=O)c2ccc(OC)cn2)c2ccc(C#N)cc21 (stereo not given)	8.70	216	230	45	290	–
CCOc1ccc(OC)cc1C1(N2CCN(c3ccncc3)CC2)C(=O)N(S(=O)(=O)c2ccc(OC)cc2)c2ccc(C#N)cc21 (stereo not given)	7.49	–	15	93	118	–
CCOc1ccc(OC)cc1C1(N2CCN(c3ccncc3)CC2)C(=O)N(S(=O)(=O)c2cccc3cccnc23)c2ccc(C#N)cc21 (stereo not given)	8.30	79	34	170	210	half-life [5]: 2.4 h; Vd [6]: 10 L/kg; clearance [7]: 46.7 mL/min/kg; bioavailability [8]: 18%; Kp at 8 h [9]: 1.4; Time (Rattus norvegicus [10]): 159.15 s; Time (Rattus norvegicus [11]): 12.46 s; Time (Rattus norvegicus [12]): 125.69 s
CCOc1cc(OC)ccc1C1(N2CCN(c3ccncc3)CC2)C(=O)N(S(=O)(=O)c2ccc(OC)cc2OC)c2ccc(C#N)cc21 (stereo not given)	8.00	34	3	63	34	–
CCOc1nc(Cl)ccc1C1(N2CCN(c3ccncc3)CC2)C(=O)N(S(=O)(=O)c2ccc(OC)cn2)c2ccc(C#N)cc21 (stereo not given)	8.96	325	201	39	63	pIC50 (Cytochrome P450 3A4): 7.00
COc1ccc(S(=O)(=O)N2C(=O)C(c3cccnc3OC)(N3CCN(c4cccnc4)C(=O)C3)c3cc(Cl)ccc32)c(OC)c1 (stereo not given)	7.09	1	–	196	291	–
COc1ccc(S(=O)(=O)N2C(=O)C(c3ccccc3OC)(N3CCN(c4ccncc4)CC3)c3cc(C#N)ccc32)c(OC)c1 (stereo not given)	7.23	–	–	43	296	–
CCOc1ccc(OC)cc1C1(N2CCN(c3ccncc3)CC2)C(=O)N(S(=O)(=O)c2ccc(F)c3cccnc23)c2ccc(C#N)cc21 (stereo not given)	8.05	39	21	131	119	–
CCOc1nc(Cl)ccc1C1(N2CCN(c3ccnc(C)c3)CC2)C(=O)N(S(=O)(=O)c2ccc(OC)cn2)c2ccc(C#N)cc21 (single isomer, unassigned; (+)) [listing 1 of 2 here]	–	78	65	–	–	–
CCOc1nc(Cl)ccc1C1(N2CCN(c3ccnc(C)c3)CC2)C(=O)N(S(=O)(=O)c2ccc(OC)cn2)c2ccc(C#N)cc21 (racemic) [listing 2 of 2 here]	8.89	–	–	–	–	pIC50 (Cytochrome P450 3A4): 5.92
COc1ccc(S(=O)(=O)N2C(=O)C(c3cc(OC)ccc3OC)(N3CCN(c4ccncc4)CC3)c3cc(C#N)ccc32)c(OC)c1 (stereo not given)	7.89	2	2	50	58	–
CCOc1ncccc1C1(N2CCN(c3ccncc3)CC2)C(=O)N(S(=O)(=O)c2ccc(OC)cc2OC)c2ccc(C#N)cc21 (stereo not given)	7.08	–	–	77	168	–
COc1ccc(S(=O)(=O)N2C(=O)C(c3cccnc3OC)(N3CCN(C)C(=O)C3)c3cc(Cl)ccc32)c(OC)c1 (stereo not given)	6.72	–	–	99	113	–
CCOc1ccc(OC)cc1C1(N2CCN(c3ccncc3)CC2)C(=O)N(S(=O)(=O)c2ccc(OC)c3cccnc23)c2ccc(C#N)cc21 (stereo not given)	8.70	84	4	33	15	–
COc1ccccc1C1(N2CCN(c3cccnc3)CC2)C(=O)N(S(=O)(=O)c2cccc3cccnc23)c2ccc(Cl)cc21 (stereo not given)	8.10	3	10	360	359	–
CCOc1ccccc1C1(N2CCN(c3ccncc3)CC2)C(=O)N(S(=O)(=O)c2ccc(OC)cc2OC)c2ccc(C#N)cc21 (stereo not given)	7.44	–	–	43	83	–
COc1ccc(S(=O)(=O)N2C(=O)C(c3cccnc3OC)(N3CCNC(=O)C3)c3cc(Cl)ccc32)c(OC)c1 (stereo not given)	5.87	–	–	–	–	–
COc1ccccc1C1(N2CCN(c3cccnc3)CC2)C(=O)N(S(=O)(=O)c2ccccc2)c2ccc(Cl)cc21 (stereo not given)	6.63	–	–	–	–	–
CCOc1nc(Cl)ccc1C1(N2CCN(c3ccncc3)CC2)C(=O)N(S(=O)(=O)c2ccc(OC)cc2OC)c2ccc(C#N)cc21 (stereo not given)	7.35	–	–	23	–	–
COc1ncccc1C1(N2CCN(c3cccnc3)CC2)C(=O)N(S(=O)(=O)c2cccc3cccnc23)c2ccc(C#N)cc21 (stereo not given)	7.52	0.9	3	326	113	–

Continued, in another order:

pKi (Vasopressin V1b receptor)	Ratio Ki (Homo sapiens [1])	Ratio Ki (Homo sapiens [2])	microsomal CLint [3] [µL/min/mg]	microsomal CLint [4] [µL/min/mg]	SMILES	also measured
7.68	21	6	23	41	CCOc1ccc(OC)cc1C1(N2CCN(c3ccncc3)CC2)C(=O)N(S(=O)(=O)c2ccc(OC)cc2OC)c2ccc(C#N)cc21 (stereo not given)	half-life [5]: 3.4 h; Vd [6]: 2.9 L/kg; clearance [7]: 11.7 mL/min/kg; bioavailability [8]: 22%; Kp at 8 h [9]: 1.1
–	125	69	–	–	CCOc1nc(Cl)ccc1C1(N2CCN(c3ccnc(C)c3)CC2)C(=O)N(S(=O)(=O)c2ccc(OC)cn2)c2ccc(C#N)cc21 (racemic) [listing 1 of 2 here]	–
7.35	0.1	–	19	84	COc1ccc(S(=O)(=O)N2C(=O)C(c3cccnc3OC)(N3CCN(c4cccnc4)CC3)c3cc(Cl)ccc32)c(OC)c1 (stereo not given)	–
7.39	1	–	51	78	COc1ccc(S(=O)(=O)N2C(=O)C(c3cccnc3OC)(N3CCN(C)C(=O)[C@H]3C)c3cc(Cl)ccc32)c(OC)c1 (stereo not given in full)	–
7.33	–	–	93	442	COc1ccccc1C1(N2CCN(c3cccnc3)CC2)C(=O)N(S(=O)(=O)c2ccccc2OC)c2ccc(Cl)cc21 (stereo not given)	–
6.98	–	–	–	–	COc1ccc(S(=O)(=O)N2C(=O)C(c3ccccc3OC)(N3CCN(c4cccnc4)CC3)c3cc(Cl)ccc32)cc1 (stereo not given)	–
7.74	0.8	0.9	41	348	COc1ccc(S(=O)(=O)N2C(=O)C(c3ccccc3OC)(N3CCN(c4cccnc4)CC3)c3cc(Cl)ccc32)c(OC)c1 (stereo not given)	–
9.05	–	–	7	22	CCOc1nc(Cl)ccc1C1(N2CCN(c3ccnc(C)c3)CC2)C(=O)N(S(=O)(=O)c2ccc(OC)cn2)c2ccc(C#N)cc21 (single isomer, unassigned; (+)) [listing 2 of 2 here]	half-life [5]: > 6 h; Vd [6]: 12 L/kg; clearance [7]: 15 mL/min/kg; bioavailability [13]: 37%; Kp at 8 h [9]: 1; pIC50 (Cytochrome P450 3A4): 5.70
7.82	0.5	2	554	156	COc1ncccc1C1(N2CCN(c3cccnc3)CC2)C(=O)N(S(=O)(=O)c2cccc3cccnc23)c2ccc(Cl)cc21 (stereo not given)	–
